In test [1] the target is T1, Human immunodeficiency virus type 1 integrase (Human immunodeficiency virus 1, UniProt Q7ZJM1). Briefly: Inhibition of HIV1 integrase strand transfer activity. The gist of the method: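 Staged strand transfer assay using complexes preassembled on viral donor DNA with recombinantly expressed HIV-1 integrase. IC50 was reported.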
In test [2] the test system is Human immunodeficiency virus 1. In words: Antiviral activity against HIV1 assessed as inhibition of viral spread in infected cells. Type of test: functional. A digest of the protocol:
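HIV-1 multiple-cycle replication (viral spread) assay in cell culture. Inhibition was expressed as IC95, and in some cases also as IC50.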

For test [3], the target named is T1, Human immunodeficiency virus type 1 integrase. Briefly: Inhibition of HIV1 integrase 3' processing/strand transfer coupled activity. A digest of the protocol: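 In vitro assay with recombinant HIV-1 integrase that recapitulates the staged integration process, measuring coupled 3′-processing and strand transfer. IC50 was reported.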
The test system of test [4] is Human immunodeficiency virus. In words: Antiviral activity against HIV PIC. In kind it is functional, organism-based. The settings on record: Human immunodeficiency virus 1, PIC. A digest of the protocol:
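Preintegration complexes were isolated from HIV-1-infected cells and tested for integration activity in vitro. IC50 was reported.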

In test [5] the target is T1, Human immunodeficiency virus type 1 integrase. In words: Inhibition of disintegration activity of HIV1 intact integrase. The gist of the method:
(§1)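 Disintegration activity was measured with both full-length HIV-1 integrase and its catalytic core domain (amino acids 50-212). IC50 was reported.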

The target is the same in test [6]. In words: Inhibition of integration activity of HIV1 intact integrase.
The target is the same in test [7]. Briefly: Inhibition of disintegration activity of HIV1 integrase catalytic core domain (50 to 212). The gist of the method: as §1
The nature of test [8]: Inhibition of HIV1 recombinant gp120/CD4 interaction by ELISA.
Test [9] has as its system Human immunodeficiency virus. In words: Antiviral activity against HIV. In kind it is functional, organism-based. The settings on record: Human immunodeficiency virus 1.

T1 sequence (Q7ZJM1 whole entry): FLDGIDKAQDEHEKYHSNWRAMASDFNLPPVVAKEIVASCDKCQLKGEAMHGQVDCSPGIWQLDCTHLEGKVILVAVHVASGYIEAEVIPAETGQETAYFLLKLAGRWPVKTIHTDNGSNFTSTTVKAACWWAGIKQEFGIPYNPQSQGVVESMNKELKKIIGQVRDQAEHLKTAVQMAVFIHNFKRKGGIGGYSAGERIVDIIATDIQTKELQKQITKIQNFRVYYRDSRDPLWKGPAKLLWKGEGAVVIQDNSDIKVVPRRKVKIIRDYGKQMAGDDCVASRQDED

In general, IC50 refers to the concentration that inhibits the measured activity by half. The IC95 is the point of the concentration-response curve where the effect stands at 95%. For the compound `CN1C(=O)[C@@H](c2cc(Cl)c(O)c(Cl)c2)NC(=O)[C@@H]2NC(=O)[C@@H](c3cc(Cl)c(O)c(Cl)c3)NC(=O)[C@H](NC(=O)C(=O)c3cc(Cl)c(O)c(Cl)c3)Cc3c[nH]c4c(cccc34)-c3cc2cc(c3O)Oc2ccc(cc2)C[C@H]1C(=O)O`, the IC50 came to 8 µM in test [1] and 0.6 µM in test [3]. Moreover, the IC95 in test [2] turned out to be 5 µM.
Take `CN1C(=O)[C@@H](c2cc(Cl)c(O)c(Cl)c2)NC(=O)[C@@H]2NC(=O)[C@@H](c3cc(Cl)c(O)c(Cl)c3)NC(=O)[C@H](NC(=O)C(=O)c3cc(Cl)c(O)c(Cl)c3)Cc3c[nH]c4cc(ccc34)-c3cc2cc(c3O)Oc2ccc(cc2)C[C@H]1C(=O)N[C@@H](C(=O)O)c1ccc(O)cc1` [ISOCOMPLESTATIN]: the half-maximal inhibitory concentration (IC50) in test [1] stood at 4 µM; in [4], 3 µM; in [5], 0.5 µM; in test [3], 0.2 µM; in test [6] it was 3 µM; in test [7] it was 0.5 µM. For the same compound, the figures for the IC50 in [8] and in test [9] were 2 µM and 0.2 µM, respectively. Also, the IC95 in test [2] stood at 5 µM.
As for `CN[C@@H](Cc1ccc(Oc2cc3cc(c2O)-c2cccc4c(c[nH]c24)C[C@@H](N)C(=O)N[C@H](c2cc(Cl)c(O)c(Cl)c2)C(=O)N[C@H]3C(=O)O)cc1)C(=O)O`, the IC50 is greater than 100 µM in test [1] and 28 µM in [3].
For `CN1C(=O)[C@@H](c2cc(Cl)c(O)c(Cl)c2)NC(=O)[C@@H]2NC(=O)[C@@H](c3cc(Cl)c(O)c(Cl)c3)NC(=O)[C@H](NC(=O)C(=O)c3cc(Cl)c(O)c(Cl)c3)CC3C(=O)Nc4cc(ccc43)-c3cc2cc(c3O)Oc2ccc(cc2)C[C@H]1C(=O)N[C@@H](C(=O)O)c1ccc(O)cc1` (stereo partly drawn) [COMPLESTATINS A] the same measures were 12.5 µM and 0.8 µM.
For `CN[C@@H](Cc1ccc(Oc2cc3cc(c2O)-c2cccc4c(c[nH]c24)C[C@@H](N)C(=O)N[C@H](c2cc(Cl)c(O)c(Cl)c2)C(=O)N[C@H]3C(=O)N[C@@H](C(=O)O)c2cc(Cl)c(O)c(Cl)c2)cc1)C(=O)O` the same measures were 45 µM and 3.8 µM.
For `CN1C(=O)[C@@H](c2cc(Cl)c(O)c(Cl)c2)NC(=O)[C@@H]2NC(=O)[C@@H](c3cc(Cl)c(O)c(Cl)c3)NC(=O)[C@H](N)Cc3c[nH]c4c(cccc34)-c3cc2cc(c3O)Oc2ccc(cc2)C[C@H]1C(=O)O`, the IC50 in [1] came to 6 µM; in [3] it was 0.5 µM. The IC95 in [2] turned out to be 7.5 µM.
Consider `CN1C(=O)[C@@H](c2cc(Cl)c(O)c(Cl)c2)NC(=O)[C@@H]2NC(=O)[C@@H](c3cc(Cl)c(O)c(Cl)c3)NC(=O)[C@H](NC(=O)C(=O)c3cc(Cl)c(O)c(Cl)c3)CC3(O)C(=O)Nc4cc(ccc43)-c3cc2cc(c3O)Oc2ccc(cc2)C[C@H]1C(=O)N[C@@H](C(=O)O)c1ccc(O)cc1` (stereo partly drawn) [COMPLESTATIN B], for which the IC50 in test [1] came out at 12.5 µM; in [3], 1.7 µM.
Take `CN1C(=O)[C@@H](c2cc(Cl)c(O)c(Cl)c2)NC(=O)[C@@H]2NC(=O)[C@@H](c3cc(Cl)c(O)c(Cl)c3)NC(=O)[C@H](NC(=O)C(=O)c3cc(Cl)c(O)c(Cl)c3)Cc3c[nH]c4c(cccc34)-c3cc2cc(c3O)Oc2ccc(cc2)C[C@H]1C(=O)N[C@@H](C(=O)O)c1ccc(O)cc1` [CHLOROPEPTIN]: the values for the IC50 in test [1] and in test [3] were 5 µM and 0.4 µM, respectively. The concentration for an effect of 95% (IC95) in test [2] turned out to be 5 µM.
Take `CN(C(=O)[C@H](N)c1cc(Cl)c(O)c(Cl)c1)[C@@H](Cc1ccc(Oc2cc3cc(c2O)-c2cccc4c(c[nH]c24)C[C@@H](N)C(=O)N[C@H](c2cc(Cl)c(O)c(Cl)c2)C(=O)N[C@H]3C(=O)O)cc1)C(=O)O`: the IC50 in test [1] worked out at 86 µM; in [3] it was 7.8 µM.
